Laboratory results reported in ChEMBL document CHEMBL4316619 (Bioorg Med Chem Lett, 2019).
The source made the active and inactive calls. The calls are words filed in the database; no cut-off is given here.

Experiments:
[1] = Drug level in C57BL/6 mouse liver at 30 mg/kg, ip measured at 4 hrs; assay type: ADME, organism-based; conditions: in vivo
Procedure, shortened: (§1)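 Male C57BL/6 mice received a single intraperitoneal dose of 30 mg/kg (N=3). Compound concentrations were followed over time in plasma, liver and lung. Tmax, Cmax, terminal t1/2, AUClast and AUCINF were derived from the mean concentration-time profiles.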

Influenza A virus [2] = experiment: Effect on NS1 protein expression in Influenza A virus A/PR/8/34 (H1N1) infected in MDCK cells at 20 uM by Western blot analysis; assay type: functional, organism-based; conditions: A/Puerto Rico/8/1934(H1N1)
Procedure, shortened: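 MDCK cells, uninfected or infected with A/PR/8/34, treated with DMSO or compound at 20 μM. NS1 protein detected by Western blot, with α-tubulin as loading control.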

[3] = Drug level in C57BL/6 mouse liver at 30 mg/kg, ip measured at 12 hrs; assay type: ADME, organism-based; conditions: in vivo; procedure, shortened: as §1
[4] = Drug level in C57BL/6 mouse liver at 30 mg/kg, ip measured at 48 hrs; assay type: ADME, organism-based; conditions: in vivo; procedure, shortened: as §1
[5] = Drug level in C57BL/6 mouse plasma at 30 mg/kg, ip measured at 4 hrs; assay type: ADME, organism-based
Procedure, shortened: (§2)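 Male C57BL/6 mice, single intraperitoneal 30 mg/kg dose, N=3. Plasma, liver and lung concentrations followed over time to give concentration-time profiles, from which Tmax, Cmax, terminal t1/2, AUClast and AUCINF were derived.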

[6] = Apparent permeability across apical to basolateral side in human Caco2 cells measured after 2 hrs; assay type: ADME, cell-based; conditions: caco-2, 2 h
Procedure, shortened: (§3)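 Permeability was measured across Caco-2 monolayers in both directions, apical to basolateral and basolateral to apical. […] Runs were done with and without 3% BSA, and mass recovery (%) was reported for each direction. Efflux ratio = Papp B→A / Papp A→B.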

[7] = Drug level in C57BL/6 mouse lung at 30 mg/kg, ip measured at 0.5 hrs; assay type: ADME, organism-based; conditions: in vivo; procedure, shortened: as §1
[8] = target: Non-structural protein 1 (Influenza A virus (strain A/Puerto Rico/8/1934 H1N1)) (UniProt P03496); experiment: Inhibition of NS1 in Influenza A virus A/PR/8/34 (H1N1) infected in MDCK cells assessed as restoration of protein-induced reduction in IFN-beta mRNA expression at 20 uM measured after 6 hrs by RT-PCR analysis; assay type: cell-based; conditions: Influenza A virus (A/Puerto Rico/8/1934(H1N1))
Non-structural protein 1 (Influenza A virus (strain A/Puerto Rico/8/1934 H1N1)), sequence (P03496 whole entry): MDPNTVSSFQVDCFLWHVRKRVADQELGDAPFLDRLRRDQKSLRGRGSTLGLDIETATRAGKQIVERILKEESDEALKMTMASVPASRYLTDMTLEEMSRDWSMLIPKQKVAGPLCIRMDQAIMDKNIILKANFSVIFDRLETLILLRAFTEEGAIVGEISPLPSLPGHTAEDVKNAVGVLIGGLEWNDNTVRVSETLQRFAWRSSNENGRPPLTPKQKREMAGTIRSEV
Procedure, shortened: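 MDCK cells infected with A/PR/8/34 at MOI 2 and incubated 6 h with compound at 20 μM. Cells harvested; IFN-β and β-actin mRNA detected by RT-PCR. Poly(I:C) lane serves as positive control for IFN-β induction.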

[9] = Apparent permeability across basolateral to apical side in human Caco2 cells measured after 2 hrs; assay type: ADME, cell-based; conditions: caco-2, 2 h; procedure, shortened: as §3
[10] = Apparent permeability across apical to basolateral side in human Caco2 cells measured after 2 hrs in presence of 3% BSA; assay type: ADME, cell-based; conditions: caco-2, 2 h; procedure, shortened: as §3
[11] = Tmax in C57BL/6 mouse plasma at 30 mg/kg, ip; assay type: ADME, organism-based; conditions: mouse, in vivo; procedure, shortened: as §2
[12] = Drug level in C57BL/6 mouse lung at 30 mg/kg, ip measured at 0.25 hrs; assay type: ADME, organism-based; conditions: in vivo; procedure, shortened: as §1
[13] = Drug level in C57BL/6 mouse plasma at 30 mg/kg, ip measured at 3 hrs; assay type: ADME, organism-based; procedure, shortened: as §2
[14] = Cmax in C57BL/6 mouse liver at 30 mg/kg, ip; assay type: ADME, organism-based; set-up: dose 30 mg/kg, route intraperitoneal; procedure, shortened: as §1
[15] = Aqueous kinetic solubility of the compound; assay type: physicochemical; conditions: buffer
[16] = Tmax in C57BL/6 mouse liver at 30 mg/kg, ip; assay type: ADME, organism-based; procedure, shortened: as §2
[17] = Terminal half life in C57BL/6 mouse liver at 30 mg/kg, ip; assay type: ADME, organism-based; conditions: read-out: beta t1/2 (converted); procedure, shortened: as §2
[18] = Stability of the compound in mouse liver microsomes assessed as parent compound remaining measured after 15 mins; assay type: ADME, Microsome; conditions: read-out: Stability
Procedure, shortened: (§4)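 Mouse liver microsomes; percent parent compound remaining measured at 0, 15 and 30 min.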

[19] = Drug level in C57BL/6 mouse plasma at 30 mg/kg, ip measured at 0.25 hrs; assay type: ADME, organism-based; procedure, shortened: as §2
MDCK = experiment: Cytotoxicity against MDCK cells assessed as reduction in cell viability up to 100 uM measured after 48 hrs by CellTiter Glo assay; assay type: cell-based, Canis lupus familiaris; conditions: dog
Procedure, shortened: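 MDCK cells were incubated with compound under the conditions of the 48 h replication assay. Cytotoxicity was read with the CellTiter-Glo ATP viability assay. Follow-up viability testing used 5, 10, 50 and 100 μM.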

[20] = Drug level in C57BL/6 mouse lung at 30 mg/kg, ip measured at 3 hrs; assay type: ADME, organism-based; conditions: in vivo; procedure, shortened: as §1
[21] = Drug level in C57BL/6 mouse liver at 30 mg/kg, ip measured at 8 hrs; assay type: ADME, organism-based; conditions: in vivo; procedure, shortened: as §1
[22] = AUClast in C57BL/6 mouse lung at 30 mg/kg, ip; assay type: ADME, organism-based; set-up: dose 30 mg/kg, route intraperitoneal, time 0 - last; procedure, shortened: as §1
[23] = AUC (infinity) in C57BL/6 mouse lung at 30 mg/kg, ip; assay type: ADME, organism-based; set-up: dose 30 mg/kg, route intraperitoneal, time infinity; procedure, shortened: as §1
[24] = Drug level in C57BL/6 mouse lung at 30 mg/kg, ip measured at 1 hrs; assay type: ADME, organism-based; conditions: in vivo; procedure, shortened: as §1
[25] = Cmax in C57BL/6 mouse lung at 30 mg/kg, ip; assay type: ADME, organism-based; set-up: dose 30 mg/kg, route intraperitoneal; procedure, shortened: as §1
[26] = Cytotoxicity against MDCK cells assessed as reduction in cell viability measured on day 5 by Celltiter-Glo luminescence assay; assay type: cell-based, Canis lupus familiaris; conditions: dog, MDCK cells
Procedure, shortened: (§5)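 MDCK cells were infected with seasonal influenza A strains through NIAID resources and scored for protection from virus-induced cell death. Compounds were tested at four concentrations (0.8, 4, 20, 100 μM). EC50/EC90 (reduction of viral cell death) and CC50 (reduction of cell viability) were derived in μM, and SI50 = CC50/EC50.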

[27] = Drug level in C57BL/6 mouse liver at 30 mg/kg, ip measured at 0.25 hrs; assay type: ADME, organism-based; conditions: in vivo; procedure, shortened: as §1
Influenza A virus [28] = experiment: Antiviral activity against Influenza A virus (A/California/7/2009(H1N1)) infected in MDCK cells assessed as reduction in virus-induced cytopathic effect measured on day 5 by Celltiter-Glo luminescence assay; assay type: functional, organism-based; conditions: 120 h; procedure, shortened: as §5
[29] = Drug level in C57BL/6 mouse plasma at 30 mg/kg, ip measured at 48 hrs; assay type: ADME, organism-based; procedure, shortened: as §2
[30] = Stability of the compound in mouse liver microsomes assessed as parent compound remaining measured after 30 mins; assay type: ADME, Microsome; conditions: read-out: Stability; procedure, shortened: as §4
[31] = Terminal half life in C57BL/6 mouse plasma at 30 mg/kg, ip; assay type: ADME, organism-based; conditions: mouse, in vivo; procedure, shortened: as §2
[32] = Drug level in C57BL/6 mouse plasma at 30 mg/kg, ip measured at 8 hrs; assay type: ADME, organism-based; procedure, shortened: as §2
[33] = target: Non-structural protein 1 (Influenza A virus (strain A/Puerto Rico/8/1934 H1N1)) (UniProt P03496); experiment: Inhibition of Influenza A virus A/PR/8/34 (H1N1) NS1 expressed in 293 cells assessed as increase in poly(I:C)-induced IFN-beta reporter activity treated 16 hrs […] measured after 24 hrs by luciferase reporter gene assay; assay type: cell-based; conditions: Influenza A virus (A/Puerto Rico/8/1934(H1N1))
Procedure, shortened: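 293 cells co-transfected with a human IFN-β promoter-driven firefly luciferase reporter and NS1 expression constructs. At 16 h post-transfection, poly(I:C) 50 μg/mL plus compound (20 μM) or 1% DMSO added for a further 24 h; luciferase read by luminometer. Untransfected cells serve as baseline.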

[34] = Drug level in C57BL/6 mouse plasma at 30 mg/kg, ip measured at 1 hrs; assay type: ADME, organism-based; procedure, shortened: as §2
[35] = Drug level in C57BL/6 mouse plasma at 30 mg/kg, ip measured at 2 hrs; assay type: ADME, organism-based; procedure, shortened: as §2

## COc1cc(-c2ccnc3c2c(C)nn3-c2ccc(C(F)(F)F)cc2)ccc1O
[1]
  Drug uptake: 13997 nmol/kg
Influenza A virus [2]
  Activity: inactive
[3]
  Drug uptake: 1984 nmol/kg
[4]
  Drug uptake: 23 nmol/kg
[5]
  concentration at 4 h: 1200 nM
[6]
  Papp: 0.1 ×10⁻⁶ cm/s
[7]
  Drug uptake: 36057 nmol/kg
[8]
  inhibition: Active
[9]
  Papp: 0.23 ×10⁻⁶ cm/s
[10]
  Papp: 0.22 ×10⁻⁶ cm/s
[11]
  Tmax: 0.25 h
[12]
  Drug uptake: 46490 nmol/kg
[13]
  concentration at 3 h: 1730 nM
[14]
  Cmax: 49600 ng/mL
[15]
  Kinetic_solubility: 3.1 µM
[16]
  Tmax: 0.25 h
[17]
  half-life: 4.7 h
[18]
  remaining at 0.25 h: 66%
[19]
  concentration at 0.25 h: 6100 nM
MDCK
  Activity: Non-Toxic
[20]
  Drug uptake: 10951 nmol/kg
[21]
  Drug uptake: 5058 nmol/kg
[22]
  AUC(0-t): 53900 ng·h/mL
[23]
  AUC(0-inf): 53900 ng·h/mL
[24]
  Drug uptake: 26592 nmol/kg
[25]
  Cmax: 18600 ng/mL
[26]
  CC50 at 5 day: 19.8 to 27.8 µM
[27]
  Drug uptake: 124197 nmol/kg
Influenza A virus [28]
  EC50: 0.7 µM
  EC90: > 50 µM
[29]
  concentration at 48 h: 3 nM
[30]
  remaining at 0.5 h: 45%
[31]
  beta t1/2: 4.6 h
[32]
  concentration at 8 h: 555 nM
[33]
  inhibition: Active
[34]
  concentration at 1 h: 5120 nM
[35]
  concentration at 2 h: 2530 nM
